47 sequences from the EternaBench riboswitch data can be followed below.

The subject of this data set is MS2 coat protein. In words: apparent Kd, MS2 coat protein; higher = weaker binding; RNA-MaP array; FMN 200 µM where present. The method in brief:
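Apparent Kd: the median of filtered binding-curve fits from single clusters. Designs were transcribed on Illumina sequencing-chip clusters by stalled E. coli RNA polymerase and titrated with SNAP-549-labelled MS2 coat protein from 0.7 or 1.5 nM, doubling to 3 µM, in 100 mM Tris-HCl pH 7.5, 80 mM KCl, 4 mM MgCl2, BSA, DTT, yeast tRNA and Tween-20. Each series ran without and then with constant ligand, and green signal was normalised to red-channel RNA signal and control-cluster median Fmax.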

Setting [1] is: designed as: OFF switch for flavin mononucleotide, no ligand.
[2] abbreviates: ligand present: flavin mononucleotide, designed as: OFF switch for flavin mononucleotide.
Where [3] appears, read: designed as: ON switch for flavin mononucleotide, no ligand.
Where [4] appears, read: ligand present: flavin mononucleotide, designed as: ON switch for flavin mononucleotide.

What is called apparent Kd is the concentration giving half-maximal binding under the conditions of the assay.

For “GGAUAGGACAGAGGAUAUACGUGCUAGAGAUACUAGCAAAAGUUCCUCACAUGAGGAUCACCCAUGUAGAAGGCUGUCCUAUCG”, the “apparent Kd” value was 65.5 nM under setting [1] and 214 nM under setting [2].

For “AAUUUACAUGAGGAUCACCCAUGUGAGGAUAUGAUACUAUGUACUUCGGUACAUAGUAUCAGAAGGCAUGUGGA”, the “apparent Kd” value stood at 129 nM under setting [1] and 37.1 nM under setting [2].

Turning to “UCUGGUCGAGGAUAUGCGUAAUGUGUUACGGCACGAGGUCUACAUGAGGAUCACCCAUGUAGAAGGCGAUCAGA”, the “apparent Kd” value reads like this: under setting [1], 13.9 nM; under setting [2], 12.7 nM.

On to “GUAGCAUACCGAGGAUAUUCAUAUAAUAAGUAAACAUGAGGAUCACCCAUGUAGCGAGAGCCUUGGGAGAAGGCGGAAUGCUAC”, for which the “apparent Kd” value reads like this: under setting [3], 337 nM; under setting [4], 58.1 nM.

As to “UCUCGUGUUCAGAAGGGCAAUCAACGAACAUGAGGAUCACCCAUGUUCUGCAGGAUAUGAACGGGUGGGAGCCCUGCGAAGGGA”, the “apparent Kd” value by setting is: under setting [3], 167 nM; under setting [4], 25.5 nM.

With “GACUGCUGAGGAUAUACAUGAGGAUCACCCAUGUGCUUCAGCUACGAAAGUAGCAUUGGUAGAAGGUAGUAGUC”, the “apparent Kd” value came out at 12.4 nM under setting [1] and 22.4 nM under setting [2].

In the case of “GACUUGCGCACAGGAUAUCCACGGAGCGGACGUGGAGAAGGGUGACAUGAGGAUCACCCAUGUACGUAAGUCUGGAUCACAUCC”, the “apparent Kd” value is, setting by setting: under setting [3], 41.8 nM; under setting [4], 19.5 nM.

For the sequence “AAAGUGCAAGGAUAUAUAUGAAAAGUUACGAAAGUAACAAAACAUGAGGAUCACCCAUGUAGAAGGUGCACAAA”, the “apparent Kd” value under setting [1] is 27.8 nM and the “apparent Kd” value under setting [2] stood at 24.4 nM.

“UUAUUAUAUGUAGGAUAUGCGUAUUAUUAUUAUGCAGAAGGACAUGAGGAUCACCCAUGUAUAUUAUUAUUAUAUAUUAUAUAU”: the “apparent Kd” value under setting [1] came to 29 nM and the “apparent Kd” value under setting [2] came to 66.9 nM.

“GAUCCGUGGCUUUCGCUUUGUUCACAUGAGGAUCACCCAUGUAGAAGGUAGCGGUUGAAUUUCGCUGAGGAUAUACAUAGGUGC”: the “apparent Kd” value was 13.4 nM under setting [1] and 24.3 nM under setting [2].

As to “GCCAUCGCAUGAGGAUAUGGCACCGUUUCGGUGCCAGAAGGCAUGUCAUAAGACAUGAGGAUCACCCAUGUAGUUAAGAUGGCA”, the “apparent Kd” value reads like this: under setting [3], 741 nM; under setting [4], 47.6 nM.

Regarding “CUCGUGUGAGGAUAUGCGGGCGGGCGCGUUUGUGUUUGUUUGUAGAAGGUACAUGAGGAUCACCCAUGUGCUGG”, the “apparent Kd” value was found to be 24 nM under setting [1] and 80.9 nM under setting [2].

As for “UACCUACAUGAGGAUCACCCAUGUCAGGAUAUGUGCUGAGACGACAUCGACUUUCAGCGUAGAAGGGACCAGGG”, the “apparent Kd” value by setting is: under setting [1], 24.4 nM; under setting [2], 46.5 nM.

As to “GGGUACAUCGGAGGAUAUCAUGUAAAUACAUGAGGAUCACCCAUGUCGAUGGAGACCUCGGAGAUUGAGAAGGCCGAUGUACCG”, the “apparent Kd” value was found to be 694 nM under setting [3] and 201 nM under setting [4].

In the case of “UGGCCGGAGACAGGAUAUGUGACUGCAUAGUGCACAGAAGGGUCUACAUGAGGAUCACCCAUGUCACCGAACGCCAAACCACAA”, the “apparent Kd” value came to 574 nM under setting [3] and 26.1 nM under setting [4].

Consider “GGAAUGUCGGGAGGAUAUCCAAAUGUAUACAUAGGAGAAGGCCCGCACAUGAGGAUCACCCAUGUAAUAACGCGUGGCAUCUAC”, for which the “apparent Kd” value is, setting by setting: under setting [1], 81.3 nM; under setting [2], 169 nM.

Take “CUUUUAUAAUAGAAGGUAGACUUCAUGAGGAUCACCCAUGUGUUGGUACUAAGGAUAUGUAAUAACAUGAGGAUCACCCAUGUU”: the “apparent Kd” value under setting [3] turned out to be 15.8 nM and the “apparent Kd” value under setting [4] worked out at 16.1 nM.

Take “AAUUAUUUUUGAGGAUAUGGUGGUGAAACACCACCAGAAGGCGAAAUAAACAUGAGGAUCACCCAUGUGAGCCUGAUGCUUAUG”: the “apparent Kd” value runs as follows: under setting [1], 21.1 nM; under setting [2], 55.8 nM.

As for “AAUAAACAUGAGGAUCACCCAUGUCAGGAUAUCCAUUUGUUUUUGUUGGUUUUUUUUUGGAGAAGGGACGCUUA”, the “apparent Kd” value worked out at 87.3 nM under setting [1] and 63 nM under setting [2].

As for “AAGAAGUGAGGAUAUACAUGAGGAUCACCCAUGUUAAGAAGAAUUUUAGAGAAAGAAGGUAGAAGGCACAAGAA”, the “apparent Kd” value under setting [1] came out at 49.5 nM and the “apparent Kd” value under setting [2] came to 47.1 nM.

“GCACGGUAUGUAGGAUAUGCAUAGCAUUGCUAUGCAGAAGGACAUGAGGAUCACCCAUGUAUGUAUUCCAUACAUUUCCCGUGC”: the “apparent Kd” value was determined as 5.73 nM under setting [1] and 5.74 nM under setting [2].

For “UGUUGAUAGCAGAAGGACAUGAGGAUCACCCAUGUAUGGAUACAAAUUUAUGUAGGAUAUGCUAUUAACUAAGAGUGAGCGUUC”, the “apparent Kd” value under setting [1] turned out to be 9.46 nM and the “apparent Kd” value under setting [2] worked out at 42.5 nM.

Consider “UACAUGAGGAUCACCCAUGUUUUGUCGUGUAUGGUAUUUAUCUAGGAUAUCAAUCUAUUAAUUUAUGAGAAGGAGAAUAUUAAU”, for which the “apparent Kd” value under setting [1] was determined as 35.5 nM and the “apparent Kd” value under setting [2] was found to be 39.7 nM.

Take “GGAUAGGACAGAGGAUAUACGUGCUAGAGAUACUAGCAAAAUUUCCUCACAUGAGGAUCACCCAUGUAGAAGGCUGUCGUAUCG”: the “apparent Kd” value is 15.3 nM under setting [1] and 334 nM under setting [2].

Take “ACAUGAGGAUCACCCAUGUAGAAUGAAGAAGGUAGAUAAUUGUGUUUCACCCAUGUACAUAAAUCUAAGGAUAUUCUAAUAAUU”: the “apparent Kd” value under setting [3] was determined as 12.3 nM and the “apparent Kd” value under setting [4] came out at 7.35 nM.

As to “CAGCGCUGUCGAGAGGAUAUGCGGUGAUGGACAUGAGGAUCACCCAUGUAAGCGAUAGCAUUACGGCAGAAGGCUCUGCAGCUGC”, the “apparent Kd” value was found to be 25.1 nM under setting [3] and 17.4 nM under setting [4].

As for “AUUAUAUAGAGAGGAUAUAGAAUAUUAUUUUAACAUGAGGAUCACCCAUGUAACCUUAUGUGUAGCUAGAAGGCUCAUUUAUUA”, the “apparent Kd” value reads like this: under setting [1], 42.2 nM; under setting [2], 74.2 nM.

Take “GAGUACAUCGGAGGAUAUCAUGUAAAUACAUGAGGAUCACCCAUGUCGAUGGAGACAUCGGAGAUUGAGAAGGCCGAUGUACCG”: the “apparent Kd” value under setting [3] is 180 nM and the “apparent Kd” value under setting [4] turned out to be 8.63 nM.

In the case of “UUUCGGCUCGAGAAGGUCUAUCGACAUGAGGAUCACCCAUGUUGCCAUGGAAGGAUAUCGAAGGCAGCACGGGAAAUAGUCCGG”, the “apparent Kd” value reads like this: under setting [3], 185 nM; under setting [4], 53.3 nM.

Take “UGAAAUCAUGUAGGAUAUGCAUGGCGAAGCUGCGCAGAAGGACAUGAGGAUCACCCAUGUUAUAGCUACCCAGUUCGGUGGCAA”: the “apparent Kd” value runs as follows: under setting [1], 37.3 nM; under setting [2], 171 nM.

Consider “GUUACAUGAGGAUCACCCAUGUAUGUGUGGGAGUAAGUGUCUUAGGAUAUCUAUUAGUUAAAUUAAGAGAAGGAAGAUUGUUGU”, for which the “apparent Kd” value is, setting by setting: under setting [3], 119 nM; under setting [4], 127 nM.

For “GCUCUACAUGAGGAUCACCCAUGUUCGGACGCACGAGGAUAUGCAUGGGCGAAAGCUGGUGCAGAAGGCGUGGGAC”, the “apparent Kd” value was 209 nM under setting [3] and 33.4 nM under setting [4].

With “ACAAAGGUAGGAUAUCGGACUAUGGACAUGAGGAUCACCCAUGUGCGUCCAAUGCCCAACCGAGAAGGACCAACAG”, the “apparent Kd” value under setting [1] was found to be 47.1 nM and the “apparent Kd” value under setting [2] turned out to be 89 nM.

Regarding “AUAUAUAAUAAGAAGGUGCCAGCGAGAGCUGCACAUGAGGAUCACCCAUGUUGUCGGUGACGACGCAAGGAUAUUAUUAUAUAU”, the “apparent Kd” value runs as follows: under setting [3], 56.8 nM; under setting [4], 18.5 nM.

For “ACCGAGACAGAAGGAUAUACAUUGGUUACGCUGUUCGCGUCCUCGACCACAUGAGGAUCACCCAUGUAGAAGGUUUGUAGCGCG”, the “apparent Kd” value under setting [1] was 16.5 nM and the “apparent Kd” value under setting [2] was 42.7 nM.

As for “AUACUUAAUGAAGGAUAUCUUAGCAUAAACCUGAGAGAAGGUCAUUAUUACAUGAGGAUCACCCAUGUUGUGGUUAAUGGGUAA”, the “apparent Kd” value is 264 nM under setting [1] and 327 nM under setting [2].

Consider “GCCUUAUCCGUCAGGAUAUACAGCUGUUAGUUGUUGUAGAAGGGACAUGAGGAUCACCCAUGUACGUACCAUUG”, for which the “apparent Kd” value came to 19.2 nM under setting [1] and 22.2 nM under setting [2].

On to “UCUACUUUACAUGAUUCAUCAACACAGGAUAUACCCGCAACAUGAGGAUCACCCAUGUAGGCCCGGUAGAAGGGUGCUUGGGAA”, for which the “apparent Kd” value is, setting by setting: under setting [3], 10.8 nM; under setting [4], 6.43 nM.

For the sequence “AUUUAUGUCAAAGGAUAUAUAAAUAAAUUUAUAACAUGAGGAUCACCCAUGUACUUUAGUAUGAGGUAGAAGGUUGAUAAGAGU”, the “apparent Kd” value by setting is: under setting [3], 47.6 nM; under setting [4], 35.6 nM.

As for “AAUUGAAACGUAGGAUAUCGCACAAAUCUAAAACGAGAAGGACGUACAUGAGGAUCACCCAUGUUAAAUGGUGUAGAUUAGAUG”, the “apparent Kd” value runs as follows: under setting [1], 543 nM; under setting [2], 636 nM.

For the sequence “UCGGCGCGAGGAUAUACGUUUGCUUUUUAGGAUCGUGGCGUACAUGAGGAUCACCCAUGUAGAAGGCGCGCCGC”, the “apparent Kd” value turned out to be 13.8 nM under setting [1] and 20.3 nM under setting [2].

Take “GUCAGCUCGUGAGGAUAUACAACACUGCUUCGGCAGUGUAUUAAGAUCACAUGAGGAUCACCCAUGUAGAAGGUACGAGCUGAU”: the “apparent Kd” value under setting [1] was determined as 8.56 nM and the “apparent Kd” value under setting [2] came to 82.9 nM.

With “UUUUUUUGCUGAGGAUAUAGCGCGCGUUUUGCGCUAGAAGGCAGACAUGUGGUUCACCCAUGUACAUGAGGAUCACCCAUGUUA”, the “apparent Kd” value runs as follows: under setting [3], 552 nM; under setting [4], 301 nM.

For “GGUACCUUCACAGGAUAUGCUAUGGUUUCCGUAGCAGAAGGGUGAUACAUGAGGAUCACCCAUGUGGUGCCAGGGCGUGAGCCC”, the “apparent Kd” value by setting is: under setting [3], 387 nM; under setting [4], 293 nM.

Regarding “GUCUUCAUGACAUGAGGAUCACCCAUGUGUUAUAUUUUUACUAAGGAUAUAUUUUUAAUGUUGAGAUAGAAGGUAGUUUCGGUC”, the “apparent Kd” value was found to be 101 nM under setting [1] and 121 nM under setting [2].

Take “AUGAGUAAAGCAGGAUAUCUAUUGACUCUGUAACAUGAGGAUCACCCAUGUAGAGAAGGGCUAAUUCUUACUCUUCGGAGUUGA”: the “apparent Kd” value under setting [1] came out at 10.2 nM and the “apparent Kd” value under setting [2] was 11.7 nM.

On to “AAUUUUUAACAGAAGGCGUUUAUAGUUAAGUUACGAGGAUAUGUUUUACAUGAGGAUCACCCAUGUUACUAGGGUAGUAUAUAU”, for which the “apparent Kd” value by setting is: under setting [3], 42.4 nM; under setting [4], 30.8 nM.
